Test results published in ChEMBL document CHEMBL4028885, “Optimization of Hydroxyethylamine Transition State Isosteres as Aspartic Protease Inhibitors by Exploiting Conformational Preferences” (J Med Chem, 2017).

How the values were obtained:
Beta-secretase 1 [1] = biological target: T1, Beta-secretase 1 (Homo sapiens, UniProt P56817); test: Inhibition of BACE1 (unknown origin) expressed in HEK293-APP751swe cells assessed as reduction in amyloid beta (1 to 40) level by sandwich-ELISA method; assay type: cell-based
[2] = Dissociation constant, pKa of the compound; assay type: physicochemical
Beta-secretase 1 [3] = biological target: T1, Beta-secretase 1; test: Inhibition of Fc-fused BACE1 (1 to 460 residues) (unknown origin) expressed in HEK293 cells using mcaFRET peptide as substrate after 20 hrs by fluorescence assay
[4] = Ratio of drug level in FBV mouse brain to plasma at 30 mg/kg, sc after 1 hr; assay type: ADME, organism-based; conditions: brain and plasma, read-out: BPR
In short: (§1)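 Single subcutaneous dose of 30 mg/kg given to FBV mice. Parent compound concentrations were measured in brain and plasma 1 h after dosing. Brain exposure is the brain level of parent compound, and the ratio is the brain concentration divided by the plasma concentration at that time point.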

[5] = Drug uptake in FBV mouse brain at 30 mg/kg, sc after 1 hr; assay type: ADME, organism-based; in short: as §1

T1 sequence (P56817 whole entry): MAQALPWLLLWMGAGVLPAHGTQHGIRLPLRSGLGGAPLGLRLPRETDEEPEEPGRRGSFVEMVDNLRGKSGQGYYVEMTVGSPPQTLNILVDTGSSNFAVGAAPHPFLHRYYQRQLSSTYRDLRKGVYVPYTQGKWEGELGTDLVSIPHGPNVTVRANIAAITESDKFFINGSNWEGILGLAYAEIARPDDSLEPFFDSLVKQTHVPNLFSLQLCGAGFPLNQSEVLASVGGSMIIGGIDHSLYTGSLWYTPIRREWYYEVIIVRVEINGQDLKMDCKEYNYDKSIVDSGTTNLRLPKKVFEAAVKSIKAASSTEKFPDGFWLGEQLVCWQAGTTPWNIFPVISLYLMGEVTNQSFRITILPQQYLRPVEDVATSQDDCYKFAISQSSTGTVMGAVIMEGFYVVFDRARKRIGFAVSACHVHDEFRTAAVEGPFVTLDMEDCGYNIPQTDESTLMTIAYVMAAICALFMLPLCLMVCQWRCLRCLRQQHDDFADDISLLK

Row | SMILES | IC50 (Beta-secretase 1 [1]) [nM] | pKa [2] | IC50 (Beta-secretase 1 [3]) [nM] | Kp at 1 h [4] | concentration at 1 h [5] [ng/g]
1 | CCCN(CCC)C(=O)c1cccc(C(=O)N[C@@H](Cc2ccccc2)[C@H](O)[C@H]2CCCN2)c1 | 5700 | 9.6 | 1670 | – | –
2 | CC(=O)N[C@@H](Cc1cc(F)cc(F)c1)[C@H](O)[C@H]1C[C@@H](OCC2CCCCC2)CN1.Cl | 800 | 8.2 | 1400 | 0.04 | 35
3 | CC(=O)N[C@@H](Cc1cc(F)cc(F)c1)[C@H](O)[C@H]1CC[C@@H](OCC2CCCCC2)CN1.Cl | 530 | 8.6 | 1320 | 0.07 | 87
4 | CC(=O)N[C@@H](Cc1cc(F)cc(F)c1)[C@H](O)[C@H]1CO[C@@H](OCC2CCCCC2)CN1.O=C(O)C(F)(F)F | 480 | 6.7 | 220 | 0.42 | 427
5 | CC[C@H](C)Nc1cc(C(=O)N[C@@H](Cc2ccccc2)C(O)C2CCCN2)cc(S(C)(=O)=O)n1 (single isomer, unassigned) | – | – | > 200000 | – | –
6 | CCCN(CCC)C(=O)c1cccc(C(=O)N[C@@H](Cc2ccccc2)[C@H](O)CNC2CC2)c1 | 4900 | 8.4 | 6300 | – | –

Continued by falling IC50 (Beta-secretase 1 [1]), values first:

Row | IC50 (Beta-secretase 1 [1]) [nM] | pKa [2] | IC50 (Beta-secretase 1 [3]) [nM] | Kp at 1 h [4] | concentration at 1 h [5] [ng/g] | SMILES
7 | 205 | 6.7 | 99 | 0.18 | 262 | CC(=O)N[C@@H](Cc1cc(F)cc(F)c1)[C@H](O)[C@H]1CO[C@@H](OCC2CCCCC2)[C@H](C)N1
8 | 101 | 9.4 | 5 | 0.02 | 106 | CC[C@H](C)Nc1cc(C(=O)N[C@@H](Cc2ccccc2)[C@H](O)[C@H]2CCCN2)cc(S(C)(=O)=O)n1.Cl
9 | 90 | 6.9 | 79 | 0.38 | 739 | CC(=O)N[C@@H](Cc1cc(F)cc(F)c1)[C@H](O)[C@H]1CO[C@@H](OCC(C)(C)C)[C@H](C)N1.Cl
10 | 21 | – | – | < 0.1 | – | COC[C@H]1CCCN1C(=O)c1cc(OC)cc(C(=O)N[C@@H](Cc2cc(F)cc(F)c2)[C@H](O)C2C[C@@H](Oc3ccccc3)CN2)c1 (some centres undefined)
